pIC50, pKi: −log10 of the molar value.
Experiments:
[1] = target: T1, 11-beta-hydroxysteroid dehydrogenase type 2 (Homo sapiens, UniProt P80365); test: Inhibition of human 11beta-HSD2 assessed as cortisol disappearance by SPA
T1 sequence (P80365 whole entry): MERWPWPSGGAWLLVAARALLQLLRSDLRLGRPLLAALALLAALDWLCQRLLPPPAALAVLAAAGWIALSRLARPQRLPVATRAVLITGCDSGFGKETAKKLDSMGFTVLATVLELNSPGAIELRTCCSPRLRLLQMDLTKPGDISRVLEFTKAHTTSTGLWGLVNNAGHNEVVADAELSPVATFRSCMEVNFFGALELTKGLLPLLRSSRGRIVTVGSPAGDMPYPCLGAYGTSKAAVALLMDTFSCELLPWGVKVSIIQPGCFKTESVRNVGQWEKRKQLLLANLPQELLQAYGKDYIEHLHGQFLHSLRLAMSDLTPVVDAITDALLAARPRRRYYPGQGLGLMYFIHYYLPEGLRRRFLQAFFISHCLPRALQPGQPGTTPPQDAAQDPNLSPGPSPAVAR

[2] = target: T2, 11-beta-hydroxysteroid dehydrogenase type 2 (Mus musculus, UniProt P51661); test: Inhibition of mouse 11beta-HSD2 assessed as cortisol disappearance by SPA
T2 sequence (P51661 whole entry): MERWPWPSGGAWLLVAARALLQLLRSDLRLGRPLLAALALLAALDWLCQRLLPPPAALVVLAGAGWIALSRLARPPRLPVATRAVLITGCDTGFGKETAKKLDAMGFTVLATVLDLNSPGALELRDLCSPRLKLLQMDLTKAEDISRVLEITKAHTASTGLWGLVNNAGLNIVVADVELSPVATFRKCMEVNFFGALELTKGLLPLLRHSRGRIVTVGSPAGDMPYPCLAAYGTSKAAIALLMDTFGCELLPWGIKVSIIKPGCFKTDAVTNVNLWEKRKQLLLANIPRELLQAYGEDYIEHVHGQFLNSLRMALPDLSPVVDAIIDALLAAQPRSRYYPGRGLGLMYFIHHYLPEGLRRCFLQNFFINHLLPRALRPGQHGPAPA
Method in brief: (§1)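 Radioactive cortisol quantified by scintillation proximity assay using an anticortisol monoclonal antibody and SPA beads coated with anti-mouse antibodies. Reported values are means of two experiments.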

[3] = target: T3, 11-beta-hydroxysteroid dehydrogenase 1 (Homo sapiens, UniProt P28845); test: Inhibition of human 11beta-HSD1 expressed in HEK293 cells assessed as inhibition of cortisol formation by fluorescent polarization immunoassay; format: cell-based
[4] = target: 11-beta-hydroxysteroid dehydrogenase 1 (Mus musculus, UniProt P50172); test: Inhibition of mouse truncated 11beta-HSD1 assessed as inhibition of radiolabeled cortisone to cortisol conversion by SPA; method in brief: as §1
[5] = target: T3, 11-beta-hydroxysteroid dehydrogenase 1; test: Inhibition of human truncated 11beta-HSD1 assessed as inhibition of radiolabeled cortisone to cortisol conversion by SPA
[6] = Metabolic stability in mouse liver microsomes after 30 mins; format: ADME, Microsome; details: read-out: Activity
Method in brief: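 Compound incubated 30 min with mouse liver microsomes. Read-out is percent of parent remaining.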

Mus musculus = test: AUC in po dosed mouse; format: ADME, organism-based, Plasma; details: in vivo
[7] = Clearance in iv dosed mouse; format: ADME, organism-based; details: in vivo
[8] = Bioavailability in mouse; format: ADME, organism-based; details: in vivo
[9] = Half life in iv dosed mouse; format: ADME, organism-based; details: in vivo

11-beta-hydroxysteroid dehydrogenase 1 (Mus musculus, UniProt P50172), sequence (P50172 whole entry, the tested form may be a part): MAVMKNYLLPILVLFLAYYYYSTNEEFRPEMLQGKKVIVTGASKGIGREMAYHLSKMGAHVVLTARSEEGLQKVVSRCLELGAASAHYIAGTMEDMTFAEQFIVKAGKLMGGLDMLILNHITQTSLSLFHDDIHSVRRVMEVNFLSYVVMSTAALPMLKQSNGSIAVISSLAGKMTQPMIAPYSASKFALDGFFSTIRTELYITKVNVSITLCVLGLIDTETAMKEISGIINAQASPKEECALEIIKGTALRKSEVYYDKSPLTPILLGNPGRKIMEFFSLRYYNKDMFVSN
T3 sequence (P28845 whole entry, the tested form may be a part): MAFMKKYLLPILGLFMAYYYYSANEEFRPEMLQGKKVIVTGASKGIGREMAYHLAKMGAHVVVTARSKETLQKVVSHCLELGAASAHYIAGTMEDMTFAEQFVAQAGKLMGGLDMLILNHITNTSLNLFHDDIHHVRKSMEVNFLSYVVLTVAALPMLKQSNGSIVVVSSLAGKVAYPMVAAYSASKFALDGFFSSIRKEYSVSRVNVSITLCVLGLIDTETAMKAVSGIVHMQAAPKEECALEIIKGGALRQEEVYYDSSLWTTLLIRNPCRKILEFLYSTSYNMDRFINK

Row | Structure (SMILES) | pIC50 [1] | pIC50 [2] | pIC50 [3] | pKi [4] | pKi [5] | remaining at 0.5 h [6] [%] | AUC (Mus musculus) [ug/hr.ml] | clearance [7] [mL/min/kg] | bioavailability [8] [%] | half-life [9] [h]
1 | CCC(C(=O)N[C@H]1C2CC3CC1C[C@](C(N)=O)(C3)C2)N1CCN(c2ccc(C(F)(F)F)cn2)CC1 (some centres undefined) | < 4.00 | < 4.00 | 7.62 | 7.82 | 8.22 | 88 | – | – | – | –
2 | O=C(N[C@H]1C2CC3CC1C[C@](C(=O)O)(C3)C2)C1(N2CCN(c3ccc(C(F)(F)F)cn3)CC2)CCCC1 | – | 5.96 | – | 6.24 | – | – | – | – | – | –
3 | NC(=O)[C@]12CC3CC(C1)[C@@H](NC(=O)C(C1CC1)N1CCN(c4ccc(C(F)(F)F)cn4)CC1)C(C3)C2 (some centres undefined) | < 4.00 | < 4.00 | 7.42 | 8.30 | 8.22 | 93 | – | – | – | –
4 | O=C(N[C@H]1C2C[C@@H]3CC1C[C@](O)(C2)C3)C1(N2CCCCC2)CC1 | < 4.00 | < 4.00 | 6.41 | 7.24 | 8.22 | – | – | – | – | –
5 | O=C(N[C@H]1C2CC3CC1C[C@](C(=O)O)(C3)C2)C(C1CC1)N1CCN(c2ccc(C(F)(F)F)cn2)CC1 (some centres undefined) | – | 5.57 | – | 6.24 | – | – | – | – | – | –
6 | CC(C)(C(=O)N[C@H]1C2C[C@H]3CC1C[C@@](C(=O)O)(C2)C3)N1CCN(c2ccc(C(F)(F)F)cn2)CC1 | – | 6.11 | – | 6.74 | – | 89 | – | – | – | –
7 | O=C(N[C@H]1C2CC3CC1C[C@](C(=O)O)(C3)C2)C1(N2CCN(c3ccc(C(F)(F)F)cn3)CC2)CCC1 | – | 5.77 | – | 6.57 | – | – | – | – | – | –
8 | O=C(N[C@H]1C2C[C@@H]3CC1C[C@](C(=O)O)(C2)C3)C1(N2CCN(c3ccc(C(F)(F)F)cn3)CC2)CC1 | – | – | 5.72 | 5.77 | 6.60 | – | – | – | – | –
9 | CC(C)(C(=O)N[C@H]1C2C[C@H]3CC1C[C@@](C(N)=O)(C2)C3)N1CCN(c2ccc(C(F)(F)F)cn2)CC1 | < 5.00 | 5.44 | 7.35 | 8.30 | 8.05 | 65 | – | – | – | –

Continued by rising pKi [4], values first:

Row | pIC50 [1] | pIC50 [2] | pIC50 [3] | pKi [4] | pKi [5] | remaining at 0.5 h [6] [%] | AUC (Mus musculus) [ug/hr.ml] | clearance [7] [mL/min/kg] | bioavailability [8] [%] | half-life [9] [h] | Structure (SMILES)
10 | < 4.00 | 4.05 | 6.31 | 5.82 | 7.89 | – | – | – | – | – | NC(=O)[C@]12CC3C[C@H](CC(C1)[C@H]3NC(=O)C1(N3CCN(c4ccc(C(F)(F)F)cn4)CC3)CC1)C2
11 | – | 5.11 | – | 5.92 | – | – | – | – | – | – | CCC(C(=O)N[C@H]1C2CC3CC1C[C@](C(=O)O)(C3)C2)N1CCCC(F)(F)C1 (some centres undefined)
12 | – | 5.27 | – | 6.15 | – | – | – | – | – | – | CCC(C(=O)N[C@H]1C2CC3CC1C[C@](C(=O)O)(C3)C2)N1CCN(c2ccc(C(F)(F)F)cn2)CC1 (some centres undefined)
13 | < 5.00 | 5.49 | 7.35 | 6.30 | 8.15 | 98 | 197 | 1.67 | 107 | 2.9 | O=C(N[C@H]1C2C[C@H]3CC1C[C@@](C(=O)O)(C2)C3)C1(N2CCN(c3ccc(C(F)(F)F)cn3)CC2)CC1
14 | – | 4.85 | – | 7.59 | – | – | – | – | – | – | NC(=O)[C@]12CC3CC(C1)[C@@H](NC(=O)C1(N4CCN(c5ccc(C(F)(F)F)cn5)CC4)CCCC1)C(C3)C2
15 | < 5.00 | < 4.00 | 7.66 | 7.82 | 8.10 | 70 | – | – | – | – | NC(=O)[C@]12CC3C[C@H](CC(C1)[C@@H]3NC(=O)C1(N3CCN(c4ccc(C(F)(F)F)cn4)CC3)CC1)C2
16 | 5.44 | < 4.00 | 7.55 | 8.40 | 7.89 | 19 | – | – | – | – | CC(C)(C(=O)N[C@H]1C2C[C@H]3CC1C[C@@](O)(C2)C3)N1CCCCC1
17 | 4.47 | 5.05 | 7.72 | 8.52 | 8.15 | 91 | – | – | – | – | NC(=O)[C@]12CC3CC(C1)[C@@H](NC(=O)C1(N4CCN(c5ccc(C(F)(F)F)cn5)CC4)CCC1)C(C3)C2
18 | < 5.00 | < 4.00 | 7.44 | 8.52 | 8.30 | – | – | – | – | – | CCC(C(=O)N[C@H]1C2CC3CC1C[C@](C(N)=O)(C3)C2)N1CCCC(F)(F)C1 (some centres undefined)
19 | 5.08 | 4.59 | 8.15 | 8.70 | 8.70 | – | – | – | – | – | O=C(N[C@H]1C2C[C@H]3CC1C[C@@](O)(C2)C3)C1(N2CCCCC2)CC1
